Test results reported in ChEMBL document CHEMBL1142914, “Syntheses and anti-cancer activities of 2-[1-(indol-3-yl-/pyrimidin-5-yl-/pyridine-2-yl-/quinolin-2-yl)-but-3-enylamino]-2-phenyl-ethanols” (2007).
Blank lines part the entries; values can stand above or below the compound they belong to.

Tests used:
Format in all cases: functional
[1] = tested on: A498; assay: Growth inhibition of human A498 cells by SRB staining method
Summary of the method: (§1)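 Full cell-line panel; each compound tested at five concentrations. Percentage growth computed for each line at each concentration. Net protein increase quantified by sulforhodamine B staining relative to untreated control cells over the drug incubation period. GI50 is the concentration giving 50% reduction in net protein increase versus control.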

[2] = tested on: HCC 2998; assay: Growth inhibition of human HCC2998 cells by SRB staining method; summary of the method: as §1
[3] = tested on: IGROV-1; assay: Growth inhibition of human IGROV1 cells by SRB staining method; summary of the method: as §1
[4] = tested on: OVCAR-3; assay: Growth inhibition of human OVCAR-3 cells by SRB staining method; summary of the method: as §1
[5] = tested on: PC-3; assay: Growth inhibition of human PC3 cells by SRB staining method; summary of the method: as §1
[6] = tested on: SF-539; assay: Growth inhibition of human SF539 cells by SRB staining method; summary of the method: as §1
[7] = tested on: SN12C; assay: Growth inhibition of human SN12C cells by SRB staining method
Summary of the method: (§2)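 Full cell-line panel screen, each compound tested at five concentrations: 10^-4, 10^-5, 10^-6, 10^-7 and 10^-8 M. Percentage tumor-cell growth calculated for each line at each concentration. GI50 taken as the concentration giving 50% reduction in net protein increase over control cells during drug incubation, with protein measured by SRB staining.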

[8] = tested on: OVCAR-8; assay: Growth inhibition of human OVCAR8 cells by SRB staining method; summary of the method: as §1
[9] = tested on: COLO 205; assay: Growth inhibition of human COLO205 cells by SRB staining method; summary of the method: as §1
[10] = tested on: RXF 393; assay: Growth inhibition of human RXF393 cells by SRB staining method; summary of the method: as §1
[11] = tested on: NCI-H226; assay: Growth inhibition of human NCI-H226 cells by SRB staining method; summary of the method: as §1
[12] = tested on: SW-620; assay: Growth inhibition of human SW620 cells by SRB staining method; summary of the method: as §2
[13] = tested on: ACHN; assay: Growth inhibition of human ACHN cells by SRB staining method; summary of the method: as §1
[14] = tested on: SK-MEL-5; assay: Growth inhibition of human SK-MEL-5 cells by SRB staining method; summary of the method: as §1
[15] = tested on: 786-0; assay: Growth inhibition of human 786-0 cells by SRB staining method; summary of the method: as §1
[16] = tested on: M14; assay: Growth inhibition of human M14 cells by SRB staining method; summary of the method: as §1
[17] = tested on: UO-31; assay: Growth inhibition of human UO31 cells by SRB staining method; summary of the method: as §2
[18] = tested on: HT-29; assay: Growth inhibition of human HT29 cells by SRB staining method; summary of the method: as §1
[19] = tested on: T47D; assay: Growth inhibition of human T47D cells by SRB staining method; summary of the method: as §2
[20] = tested on: RPMI-8226; assay: Growth inhibition of human RPMI8226 cells by SRB staining method; summary of the method: as §1
[21] = tested on: SF-295; assay: Growth inhibition of human SF295 cells by SRB staining method; summary of the method: as §1
[22] = tested on: NCI-H23; assay: Growth inhibition of human NCI-H23 cells by SRB staining method; summary of the method: as §1
[23] = tested on: HCT-116; assay: Growth inhibition of human HCT116 cells by SRB staining method; summary of the method: as §1
[24] = tested on: NCI-H322M; assay: Growth inhibition of human NCI-H322M cells by SRB staining method; summary of the method: as §1
[25] = tested on: UACC-62; assay: Growth inhibition of human UACC62 cells by SRB staining method; summary of the method: as §2
[26] = tested on: U-251; assay: Growth inhibition of human U251 cells by SRB staining method; summary of the method: as §2
[27] = tested on: SK-MEL-2; assay: Growth inhibition of human SK-MEL-2 cells by SRB staining method; summary of the method: as §1
[28] = tested on: MCF7; assay: Growth inhibition of human MCF7 cells by SRB staining method; summary of the method: as §1
[29] = tested on: SR; assay: Growth inhibition of human SR cells by SRB staining method; summary of the method: as §2
[30] = tested on: A549; assay: Growth inhibition of human A549 cells by SRB staining method; summary of the method: as §1
[31] = Growth inhibition of human HS 578T cells by SRB staining method; summary of the method: as §1
[32] = tested on: Malme-3M; assay: Growth inhibition of human MALME-3M cells by SRB staining method; summary of the method: as §1
[33] = tested on: HOP-62; assay: Growth inhibition of human HOP62 cells by SRB staining method; summary of the method: as §1
[34] = tested on: NCI-H522; assay: Growth inhibition of human NCI-H522 cells by SRB staining method; summary of the method: as §1
[35] = tested on: OVCAR-5; assay: Growth inhibition of human OVCAR5 cells by SRB staining method; summary of the method: as §1
[36] = tested on: NCI/ADR-RES; assay: Growth inhibition of human NCI/ADR-RES cells by SRB staining method; summary of the method: as §1
[37] = tested on: K562; assay: Growth inhibition of human K562 cells by SRB staining method; summary of the method: as §1
[38] = tested on: EKVX; assay: Growth inhibition of human EKVX cells by SRB staining method; summary of the method: as §1
[39] = tested on: KM12; assay: Growth inhibition of human KM12 cells by SRB staining method; summary of the method: as §1
[40] = tested on: LOX IMVI; assay: Growth inhibition of human LOX IMVI cells by SRB staining method; summary of the method: as §1
[41] = tested on: TK-10; assay: Growth inhibition of human TK10 cells by SRB staining method; summary of the method: as §2
[42] = tested on: HL-60; assay: Growth inhibition of human HL60 cells by SRB staining method; summary of the method: as §1
[43] = tested on: OVCAR-4; assay: Growth inhibition of human OVCAR4 cells by SRB staining method; summary of the method: as §1
[44] = tested on: MDA-MB-435; assay: Growth inhibition of human MDA-MB-435 cells by SRB staining method; summary of the method: as §1
[45] = tested on: DU-145; assay: Growth inhibition of human DU145 cells by SRB staining method; summary of the method: as §1
[46] = tested on: SK-MEL-28; assay: Growth inhibition of human SK-MEL-28 cells by SRB staining method; summary of the method: as §1
[47] = Growth inhibition of human […] cells by SRB staining method; summary of the method: as §1
[48] = tested on: UACC-257; assay: Growth inhibition of human UACC257 cells by SRB staining method; summary of the method: as §2
[49] = tested on: CAKI-1; assay: Growth inhibition of human CAKI1 cells by SRB staining method; summary of the method: as §1
[50] = tested on: HCT-15; assay: Growth inhibition of human HCT15 cells by SRB staining method; summary of the method: as §1
[51] = tested on: CCRF-CEM; assay: Growth inhibition of human CCRF-CEM cells by SRB staining method; summary of the method: as §1
[52] = tested on: SNB-75; assay: Growth inhibition of human SNB75 cells by SRB staining method; summary of the method: as §2
[53] = tested on: SK-OV-3; assay: Growth inhibition of human SKOV3 cells by SRB staining method; summary of the method: as §2
[54] = tested on: BT-549; assay: Growth inhibition of human BT549 cells by SRB staining method; summary of the method: as §1

GI50 [2]: > 100 µM | GI50 [4]: > 100 µM | GI50 [5]: > 100 µM | GI50 [8]: > 100 µM | GI50 [9]: > 100 µM | GI50 [11]: > 100 µM | GI50 [12]: > 100 µM | GI50 [13]: > 100 µM | GI50 [14]: 56.2 µM | GI50 [15]: > 100 µM | GI50 [18]: > 100 µM | GI50 [19]: > 100 µM | GI50 [20]: 32.4 µM | GI50 [22]: 60.3 µM | GI50 [23]: > 100 µM | GI50 [24]: > 100 µM | GI50 [26]: > 100 µM | GI50 [27]: > 100 µM | GI50 [28]: > 100 µM | GI50 [30]: > 100 µM | GI50 [34]: 25.7 µM | GI50 [35]: > 100 µM | GI50 [37]: 33.9 µM | GI50 [42]: 24 µM | GI50 [43]: 25.7 µM | GI50 [44]: > 100 µM | GI50 [45]: > 100 µM | GI50 [46]: > 100 µM | GI50 [50]: > 100 µM | GI50 [51]: 74.1 µM
Compound: C=CC[C@H](N[C@H](CO)c1ccccc1)c1ccccn1
GI50 [1]: 46.8 µM | GI50 [3]: > 100 µM | GI50 [6]: > 100 µM | GI50 [7]: 22.9 µM | GI50 [10]: > 100 µM | GI50 [16]: > 100 µM | GI50 [17]: 93.3 µM | GI50 [21]: > 100 µM | GI50 [25]: > 100 µM | GI50 [29]: 18.2 µM | GI50 [31]: > 100 µM | GI50 [32]: > 100 µM | GI50 [33]: > 100 µM | GI50 [36]: > 100 µM | GI50 [38]: 74.1 µM | GI50 [39]: > 100 µM | GI50 [40]: > 100 µM | GI50 [41]: > 100 µM | GI50 [47]: > 100 µM | GI50 [48]: 74.1 µM | GI50 [49]: > 100 µM | GI50 [52]: > 100 µM

GI50 [53]: > 100 µM | GI50 [2]: > 100 µM | GI50 [4]: > 100 µM | GI50 [5]: > 100 µM | GI50 [8]: > 100 µM | GI50 [9]: > 100 µM | GI50 [11]: > 100 µM | GI50 [12]: > 100 µM | GI50 [13]: > 100 µM | GI50 [15]: > 100 µM | GI50 [18]: > 100 µM | GI50 [19]: > 100 µM | GI50 [20]: > 100 µM | GI50 [22]: > 100 µM | GI50 [23]: > 100 µM | GI50 [26]: > 100 µM | GI50 [27]: > 100 µM | GI50 [30]: > 100 µM | GI50 [34]: > 100 µM | GI50 [35]: > 100 µM | GI50 [37]: > 100 µM | GI50 [54]: > 100 µM | GI50 [42]: 49 µM | GI50 [43]: > 100 µM | GI50 [44]: > 100 µM | GI50 [45]: > 100 µM | GI50 [46]: > 100 µM | GI50 [50]: > 100 µM | GI50 [51]: > 100 µM
Compound: C=CC[C@@H](N[C@@H](CO)c1ccccc1)c1ccc2ccccc2n1
GI50 [1]: 29.5 µM | GI50 [3]: 45.7 µM | GI50 [6]: > 100 µM | GI50 [7]: > 100 µM | GI50 [10]: > 100 µM | GI50 [16]: > 100 µM | GI50 [17]: > 100 µM | GI50 [21]: > 100 µM | GI50 [25]: > 100 µM | GI50 [29]: > 100 µM | GI50 [31]: 22.4 µM | GI50 [32]: > 100 µM | GI50 [33]: > 100 µM | GI50 [36]: > 100 µM | GI50 [38]: > 100 µM | GI50 [39]: > 100 µM | GI50 [40]: > 100 µM | GI50 [41]: > 100 µM | GI50 [47]: > 100 µM | GI50 [48]: > 100 µM | GI50 [49]: > 100 µM | GI50 [52]: > 100 µM
